Compound activity as filed in PubChem BioAssay.
HCT116 PTEN-null – suppresses growth of cells with PTEN deletion. HCT116 PTEN-null viability, CellTiter-Glo, 60 h; hits give low values. viability, % at 10 µM. hit rate 1.2% among 140,000;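 active = viability at or below a set limit, 4 SD under the median of all tested compounds, cut at about 3.7% in these data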;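 note: PTEN knockout HCT116 line with beta catenin targeted HCT116 as companion control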
Fibroblast inh – blocks proliferation of human lung fibroblasts | LL 47 human lung fibroblast viability, ATP luminescence; hits give low values | viability, % at 10 µM | hit rate 1.1% among 85,000;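 active = viability at or below 50% in the single dose screen; inactive = viability above 50%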;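 note: compound exposure lasted 72 h before the ATP readout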
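Benchmarks: Cell-only wells, no compound | Test system: LL 47 human lung fibroblasts, passage 12 or lower | Input: 1,150 cells/well | Measured by: CellTiter-Glo luminescence measuring cellular ATP | Medium: IMEM, 15% FBS supplement | Schedule: Overnight attachment after seeding, then 72 h compound exposure at 37 °C | Doses: Compound addition at 0.1% DMSO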
H69AR inhibit – growth inhibitors of human H69AR lung tumor cells. H69AR lung tumor viability, ATP luminescence, 72 h; hits give low values. viability, % at 10 µM. hit rate 6% among 85,000;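 active = viability at or below 40%; inactive = viability above 40%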;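 note: multidrug resistant small cell line overexpressing MRP-1 efflux transporter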
HUVEC inhibit – human endothelial cell proliferation inhibition. HUVEC proliferation, CellTiter-Glo luminescence, 72 h; hits give low values. AID 648. viability, % at 10 µM (by protocol). hit rate 1.1% among 86,000;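 active = viability at or below 30%; inactive = viability above 30%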
bCat KO growth – beta-catenin-lacking colon tumor cell growth suppression. HCT116 beta-catenin knockout viability, CellTiter-Glo, 60 h; hits give low values. viability, % at 10 µM. hit rate 1.5% among 140,000;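 active = viability at or under a set limit, the compound median less 4 SD, cut at about 6% in these data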
Each line names hits and unclear results; the compound was inactive in the other large screens. This excerpt belongs to a sample that is enriched for hits.

COC(=O)c1ccccc1NC(=O)c1ccc2c(c1)C(=O)N(Cc1ccco1)C2=O	H69AR inhibit 11.3 (no result: HCT116 PTEN-null, bCat KO growth)
Cc1ccc2nc(C3CCN(S(=O)(=O)c4ccc5ccccc5c4)CC3)[nH]c2c1	H69AR inhibit 8.0
CC(=O)c1cc2c(cc1NS(=O)(=O)c1ccc(C)cc1)OCCO2	H69AR inhibit 18
COc1cccc(N2CCN(C(=O)c3[nH]c(C)c(C(C)=O)c3C)CC2)c1	H69AR inhibit 21
COc1ccc(CNC(=O)c2cc3c(=O)n4ccccc4nc3n(Cc3cccnc3)c2=N)cc1	H69AR inhibit 27
O=C(c1cc(C2CC2)on1)N1CCN(c2ccccc2)CC1	none
O=[N+]([O-])c1ccc(Oc2cccc(F)c2)c2ccncc12	H69AR inhibit 34
CSCc1ccc(C(=O)Nc2cccc(C)c2C)cc1	none (no result: Fibroblast inh, H69AR inhibit, HUVEC inhibit)
COc1ccc(NC(=O)CSc2ncnc3c2sc2ccccc23)c(OC)c1	HCT116 PTEN-null 2.2, bCat KO growth 2.2 (no result: Fibroblast inh, H69AR inhibit, HUVEC inhibit)
O=C(NC(c1ccccc1)c1cc(Cl)c2cccnc2c1O)c1cccnc1 (stereo unspecified)	none (no result: Fibroblast inh, H69AR inhibit, HUVEC inhibit)
Cc1cc(=O)n2c3c(sc2n1)C(=O)N(Cc1ccccc1)C3=O	H69AR inhibit 1.1
CCSC1=C(C#N)C(c2ccc(C)s2)CC(=O)N1 (stereo unspecified)	none (no result: HCT116 PTEN-null, bCat KO growth)
Cc1cc(/C=C2\SC(=Nc3ccc(F)cc3)NC2=O)c(C)n1-c1ccc(S(N)(=O)=O)cc1	HCT116 PTEN-null 2.8 (no result: Fibroblast inh, H69AR inhibit, HUVEC inhibit)
O=C(Nc1ccc(-c2nc3cc(Cl)ccc3o2)cc1)C1CCCO1 (stereo unspecified)	H69AR inhibit 33.5
O=C(N/N=C/c1ccc(O)c(O)c1)c1ccc(CSc2cccc3cccnc23)cc1	H69AR inhibit 40
CCNc1ccc(Br)cc(C(=O)/C=C/c2ccccc2Cl)c1=O	Fibroblast inh 40.4, H69AR inhibit 2.0, HUVEC inhibit 7.6 (no result: HCT116 PTEN-null, bCat KO growth)
c1ccc(-c2nc(NCC3CCCO3)c3ccccc3n2)nc1 (stereo unspecified)	bCat KO growth 6.0 (no result: Fibroblast inh, H69AR inhibit, HUVEC inhibit)
O=C(c1c(F)c(F)c(F)c(F)c1F)N(Cc1ccccc1)Cc1ccccc1	H69AR inhibit 36
O=C(CSc1nc2c(cnn2-c2ccccc2)c(=O)[nH]1)c1ccc(Cl)cc1	H69AR inhibit 36
COc1ccccc1NC(=O)Cn1nnc(-c2ccccc2NC(=O)c2ccco2)n1	Fibroblast inh 47, H69AR inhibit 16
C=CCn1c(SCC(=O)Nc2cc(C)on2)nc2sc(C)c(C)c2c1=O	H69AR inhibit 28
CC1=C(C(=O)Nc2ccccc2)C(c2ccc(C)o2)N2C(=O)CSC2=N1 (stereo unspecified)	none
COc1ccc2oc(C(=O)C3CC3)c(NC(=O)CCCN3C(=O)c4ccccc4C3=O)c2c1	H69AR inhibit 31 (no result: HCT116 PTEN-null, bCat KO growth)
Cc1nc([N+](=O)[O-])c(Br)n1CC(=O)c1ccc(Br)cc1	Fibroblast inh 25, H69AR inhibit -0.4, bCat KO growth 3.0
CC(CN1CCOCC1)C(=O)c1ccccc1 (stereo unspecified)	none
CCCn1c(NC(=S)Nc2ccccc2)nc2ccccc21	none (no result: Fibroblast inh, H69AR inhibit, HUVEC inhibit)
Cc1oc(-c2ccccc2)cc1C(=O)Nc1cccc2ccccc12	H69AR inhibit 34
CC1CC(C)CN(C(=O)Cn2c(-c3nonc3N)nc3ccccc32)C1 (stereo unspecified)	none
Cc1ccc(S(=O)(=O)Nc2ccnc3ccccc23)cc1	none
O=S(=O)(CCSc1ccccn1)c1nc2ccccc2s1	Fibroblast inh 43, H69AR inhibit 1.9
COCCN1C(=O)c2oc3ccccc3c(=O)c2C1c1ccc(OC)c(OC)c1 (stereo unspecified)	HCT116 PTEN-null 0.2, bCat KO growth 0.1
CCOC(=O)c1sc(NC(=O)CSc2nnnn2-c2ccccc2)nc1C	none
Nc1ccc(N2CCCCCC2)cc1	H69AR inhibit 2.1
NS(=O)(=O)c1ccc(N2N=C(c3ccc(Br)cc3)CC2c2ccc(F)cc2)cc1 (stereo unspecified)	HCT116 PTEN-null 1.2, bCat KO growth 0.7 (no result: Fibroblast inh, H69AR inhibit, HUVEC inhibit)
O=C1c2ccccc2C(=O)C1c1nccc2ccccc12	bCat KO growth 5.0 (no result: Fibroblast inh, H69AR inhibit, HUVEC inhibit)
Cc1ccc(N2CCN(c3cc(C)nc4nc(C)nn34)CC2)c(C)c1	none
CCOc1ccc(NC(=O)CSC2=C(C#N)C(c3ccc4c(c3)OCO4)CC(=O)N2)cc1 (stereo unspecified)	none
CCCN1C(=O)/C(=N\OCC(=O)NC23CC4CC(CC(C4)C2)C3)c2ccccc21	none (no result: Fibroblast inh, H69AR inhibit, HUVEC inhibit)
CC1CCC/C(=N\NC(=O)c2ccncc2)C1 (stereo unspecified)	none (no result: Fibroblast inh, H69AR inhibit, HUVEC inhibit)
O=C1CCCC(=O)C1=C1SCCS1	none (no result: Fibroblast inh, H69AR inhibit, HUVEC inhibit)
N#Cc1c(-c2ccc(Br)cc2)cc(-c2cccnc2)nc1N	none (no result: Fibroblast inh, H69AR inhibit, HUVEC inhibit)
O=C(c1ccc(S(=O)(=O)N2CCC(c3nc4ccccc4[nH]3)CC2)cc1)N1CCOCC1	none
c1ccc(CN2C3=NCCN3c3ccccc32)cc1	none (no result: Fibroblast inh, H69AR inhibit, HUVEC inhibit)
CCC1Oc2ccc(C)cc2N(CC(=O)N(Cc2ccc(C)o2)C2CC(C)(C)NC(C)(C)C2)C1=O (stereo unspecified)	H69AR inhibit 32
CC(=O)Nc1ccc(Cl)cc1C1COC(=O)C1=N (stereo unspecified)	none (no result: Fibroblast inh, H69AR inhibit, HUVEC inhibit)
C=CCn1c(SCc2nc3ccccc3c(=O)[nH]2)nnc1-c1cc2cc(Cl)ccc2o1	H69AR inhibit 17
CCN(CC)CCCNC(=O)c1cn(CCOC)c(=O)c2c1c1ccccc1n2C	none
COc1cccc(Nc2cc(C)nc3ccccc23)c1	none
CCOC(=O)c1cc(=O)c2c([N+](=O)[O-])ccc(OC)c2o1	none (no result: Fibroblast inh, H69AR inhibit, HUVEC inhibit)
Cc1ccc(Nc2c(N)c(=O)oc3ccccc23)cc1	H69AR inhibit 13
Cc1oc(-c2ccc(Cl)cc2)nc1CN1CCC(C(=O)N2CCN(Cc3ccccc3)CC2)CC1	HUVEC inhibit 16, bCat KO growth 2.0
COc1ccc(C2=NOC(C(=O)NCc3cccs3)C2)cc1 (stereo unspecified)	none
CSc1ccccc1NC(=O)CN(C)CC(=O)Nc1c(F)cccc1F	none (no result: Fibroblast inh, H69AR inhibit, HUVEC inhibit)
Cc1nc([N+](=O)[O-])c(Br)n1CC(=O)c1ccc2ccccc2c1	H69AR inhibit 0.4
Cc1oc(-c2ccccc2Cl)nc1CSc1nc2c(c(=O)[nH]1)CCC2	none (no result: Fibroblast inh, H69AR inhibit, HUVEC inhibit)
Cc1ccc(-c2noc(C3CCCN(S(=O)(=O)c4ccc5ccccc5c4)C3)n2)o1 (stereo unspecified)	none
Cc1c(NC(=S)NC(NC(=O)C(C)C)C(Cl)(Cl)Cl)c(=O)n(-c2ccccc2)n1C (stereo unspecified)	none (no result: Fibroblast inh, H69AR inhibit, HUVEC inhibit)
COc1ccc(CSc2n[nH]c(C)n2)cc1[N+](=O)[O-]	none (no result: Fibroblast inh, H69AR inhibit, HUVEC inhibit)
Cc1ccc(-c2noc(C3CCN(S(=O)(=O)c4ccc5c(c4)OCCO5)CC3)n2)o1	H69AR inhibit 40
Cc1cccc2c1N(CCCOc1ccc(C(C)(C)C)cc1)C(=O)C2=O	H69AR inhibit 0.8, HUVEC inhibit 1.6
Cc1ccc(C(OCCN(C)C)c2cccc(C(F)(F)F)c2)cc1 (stereo unspecified)	none (no result: Fibroblast inh, H69AR inhibit, HUVEC inhibit)
CC(/C=C/C(=O)c1ccc(C)cc1)=C\c1ccccc1	none (no result: Fibroblast inh, H69AR inhibit, HUVEC inhibit)
Cc1cccc(-n2nnnc2SCC(=O)c2cc(C)n(Cc3ccco3)c2C)c1	H69AR inhibit 7.3 (no result: Fibroblast inh)
c1ccc(-c2nc(NCCCn3ccnc3)c3oc4ccccc4c3n2)cc1	H69AR inhibit 17.9
Nc1nc2ccccc2n1/N=C/c1cccnc1	none (no result: Fibroblast inh)
